ChEMBL document CHEMBL3244011, “(Aryloxy)[p-(aryloxy)phenyl]- and (aryloxy)[p-(arylthio)phenyl]acetic acids and esters as hypolipidemic agents” (1979)

Columns and labels:
Type in all cases: functional
Set-up in all cases: scale not given: the % may be the effect or the level left
[1] = system: Rattus norvegicus; test: Hypolipidemic activity in COBBS-CD rat assessed as reduction in serum triglyceride level at 0.3% administered with chow diet after 5 days relative to control
[2] = system: Rattus norvegicus; test: Hypolipidemic activity in COBBS-CD rat assessed as reduction in serum sterol level at 0.1% administered with chow diet after 5 days relative to control
How it was run: (§1)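 Male COBBS-CD rats, four per treated group and eight per control group. The compound was mixed into ground rat chow at 0.1, 0.03 or 0.01% w/w (about 100, 30 and 10 mg/kg). Control chow received only the mixing solvent (methanol-chloroform 1:3 v/v). Food and water were ad libitum for 5 days, then rats were decapitated and blood collected. Serum sterols were measured by an automated method and expressed relative to controls; ± values are SD.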

[3] = system: Rattus norvegicus; test: Hypolipidemic activity in COBBS-CD rat assessed as reduction in serum triglyceride level at 0.1% administered with chow diet after 5 days relative to control
How it was run: (§2)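 The compound was given in ground chow at 0.1, 0.03 or 0.01% w/w (about 100, 30 and 10 mg/kg) to male COBBS-CD rats (n=4; solvent-chow controls n=8) for 5 days ad libitum. Rats were killed by decapitation and blood collected. Serum triglycerides were assayed by an automated method and compared with controls; ± values are SD.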

[4] = system: Rattus norvegicus; test: Hypolipidemic activity in COBBS-CD rat assessed as reduction in serum sterol level at 0.3% administered with chow diet after 5 days relative to control
[5] = system: Rattus norvegicus; test: Hypolipidemic activity in COBBS-CD rat assessed as reduction in serum sterol level at 0.03% administered with chow diet after 5 days relative to control; how it was run: as §1
[6] = system: Rattus norvegicus; test: Hypolipidemic activity in COBBS-CD rat assessed as reduction in serum triglyceride level at 0.01% administered with chow diet after 5 days relative to control; how it was run: as §2
[7] = system: Rattus norvegicus; test: Hypolipidemic activity in COBBS-CD rat assessed as reduction in serum triglyceride level at 0.03% administered with chow diet after 5 days relative to control; how it was run: as §2
[8] = system: Rattus norvegicus; test: Hypolipidemic activity in COBBS-CD rat assessed as reduction in serum sterol level at 0.01% administered with chow diet after 5 days relative to control; how it was run: as §1

CCOC(=O)C(C)(C)Oc1ccc(Cl)cc1 [CLOFIBRATE]
Activity [1]: 58% | Activity [2]: 0% | Activity [3]: 30% | Activity [4]: 19%

COC(=O)C(C)(Oc1ccc(Cl)cc1)c1ccc(Oc2ccc(Cl)cc2)cc1 (stereo not given)
Activity [5]: 14% | Activity [6]: 39% | Activity [2]: 39% | Activity [7]: 44% | Activity [3]: 63% | Activity [8]: 9%
